From ChEMBL document CHEMBL1137015, “Improved, selective, human intestinal carboxylesterase inhibitors designed to modulate 7-ethyl-10-[4-(1-piperidino)-1-piperidino]carbonyloxycamptothecin (Irinotecan; CPT-11) toxicity” (J Med Chem, 2009)
The source made the active and inactive calls.

Key:
[1] = target: Acetylcholinesterase (Homo sapiens) (UniProt P22303); assay: Inhibition of human AchE using acetylthiocholine as substrate by spectrophotometric multiwell plate assay
[2] = Inhibition of human intestinal CE-mediated irinotecan hydrolysis
Outline: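 Human intestinal CE (25 U per reaction; 1 U converts 1 nmole o-nitrophenyl acetate/min) with 20µM CPT-11 in 50mM Hepes pH7.4, inhibitor 1nM to 100µM. Incubated 37°C for 5 min, stopped with cold acidified methanol, centrifuged. SN-38 measured by reverse phase HPLC. Fractional inhibition fitted to partial inhibition equation, model chosen by Akaike's criteria, Ki from best fit.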

[3] = target: Cholinesterase (Homo sapiens) (UniProt P06276); assay: Inhibition of human BchE using butyrylthiocholine as substrate by spectrophotometric multiwell plate assay
Chain of Cholinesterase (Homo sapiens) (P06276 whole entry): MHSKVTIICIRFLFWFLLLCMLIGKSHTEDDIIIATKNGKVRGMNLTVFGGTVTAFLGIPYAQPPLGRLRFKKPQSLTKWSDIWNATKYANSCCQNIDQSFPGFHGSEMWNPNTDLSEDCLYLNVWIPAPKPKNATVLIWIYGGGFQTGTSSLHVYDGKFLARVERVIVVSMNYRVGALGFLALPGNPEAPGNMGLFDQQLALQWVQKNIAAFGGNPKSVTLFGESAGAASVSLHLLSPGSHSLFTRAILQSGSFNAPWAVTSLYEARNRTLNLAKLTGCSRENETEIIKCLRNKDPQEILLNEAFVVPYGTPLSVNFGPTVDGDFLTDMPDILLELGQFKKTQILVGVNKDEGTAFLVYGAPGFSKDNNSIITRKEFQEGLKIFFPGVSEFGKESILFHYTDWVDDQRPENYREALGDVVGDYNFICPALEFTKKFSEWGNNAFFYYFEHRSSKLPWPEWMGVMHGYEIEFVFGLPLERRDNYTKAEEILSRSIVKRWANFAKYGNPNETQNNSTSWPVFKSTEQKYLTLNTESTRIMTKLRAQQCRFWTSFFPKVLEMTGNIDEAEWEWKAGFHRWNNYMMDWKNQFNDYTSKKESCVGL

[4] = Inhibition of human intestinal CE-mediated O-nitrophenyl acetate hydrolysis by spectrophotometry
Outline: (§1)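 Enzyme activity read spectrophotometrically as release of o-nitrophenol from o-nitrophenyl acetate across increasing inhibitor concentrations. Inhibitors were freshly dissolved in DMSO, typically as 10mM stocks. Fractional inhibition was plotted against inhibitor concentration and fitted to a partial-inhibition equation including Ks, α and β. Inhibition mode was chosen by Akaike's information criteria, and Ki was taken from the best-fit model.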

[5] = target: T1, Liver carboxylesterase 1 (Homo sapiens, UniProt P23141); assay: Inhibition of human liver CE1-mediated O-nitrophenyl acetate hydrolysis by spectrophotometry; outline: as §1
T1 sequence (P23141 whole entry): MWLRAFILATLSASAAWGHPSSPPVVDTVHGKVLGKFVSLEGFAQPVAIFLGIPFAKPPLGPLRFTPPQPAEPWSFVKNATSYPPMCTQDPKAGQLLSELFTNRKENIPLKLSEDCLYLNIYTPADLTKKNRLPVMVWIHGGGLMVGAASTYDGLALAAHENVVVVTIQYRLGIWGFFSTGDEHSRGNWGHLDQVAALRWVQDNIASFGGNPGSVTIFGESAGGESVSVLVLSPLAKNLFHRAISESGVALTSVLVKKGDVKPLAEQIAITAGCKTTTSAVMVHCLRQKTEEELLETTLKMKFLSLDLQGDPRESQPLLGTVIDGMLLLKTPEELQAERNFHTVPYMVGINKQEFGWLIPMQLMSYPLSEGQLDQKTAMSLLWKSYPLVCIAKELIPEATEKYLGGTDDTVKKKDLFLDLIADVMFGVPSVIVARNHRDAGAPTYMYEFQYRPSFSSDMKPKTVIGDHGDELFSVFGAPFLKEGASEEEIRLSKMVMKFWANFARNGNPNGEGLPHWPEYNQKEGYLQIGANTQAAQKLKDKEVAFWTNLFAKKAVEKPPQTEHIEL

Chain of Acetylcholinesterase (Homo sapiens) (P22303 whole entry): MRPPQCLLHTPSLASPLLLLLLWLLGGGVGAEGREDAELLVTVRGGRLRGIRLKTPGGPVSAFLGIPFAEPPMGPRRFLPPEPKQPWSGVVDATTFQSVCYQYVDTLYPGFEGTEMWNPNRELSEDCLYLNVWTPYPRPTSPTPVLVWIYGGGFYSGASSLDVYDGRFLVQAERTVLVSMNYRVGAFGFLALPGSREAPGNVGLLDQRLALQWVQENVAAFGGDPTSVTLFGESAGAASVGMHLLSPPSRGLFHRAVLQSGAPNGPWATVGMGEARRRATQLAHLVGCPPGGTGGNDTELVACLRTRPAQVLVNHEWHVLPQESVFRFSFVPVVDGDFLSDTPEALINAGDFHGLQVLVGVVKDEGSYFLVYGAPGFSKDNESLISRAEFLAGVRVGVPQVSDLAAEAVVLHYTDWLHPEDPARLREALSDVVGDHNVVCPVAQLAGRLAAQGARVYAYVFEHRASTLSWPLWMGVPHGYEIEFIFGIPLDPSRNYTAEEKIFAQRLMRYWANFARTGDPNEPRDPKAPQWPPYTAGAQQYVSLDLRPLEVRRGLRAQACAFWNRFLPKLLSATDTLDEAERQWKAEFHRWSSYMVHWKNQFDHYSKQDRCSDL

| SMILES | Activity [1] | Ki [2] [nM] | Activity [3] | Ki [4] [nM] | Ki [5] [nM] |
| --- | --- | --- | --- | --- | --- |
| O=S(=O)(Nc1ccc2c(c1)Cc1cc(NS(=O)(=O)c3cccc(Br)c3)ccc1-2)c1cccc(Br)c1 | inactive | 39.7 | inactive | 21.2 | > 100000 |
| O=S(=O)(Nc1ccc(NS(=O)(=O)c2ccc(F)cc2)cc1)c1ccc(F)cc1 | inactive | 79 | inactive | 355 | > 100000 |
| O=S(=O)(Nc1ccc2c(c1)Cc1cc(NS(=O)(=O)c3ccc(Cl)cc3)ccc1-2)c1ccc(Cl)cc1 | inactive | 37.7 | inactive | 23.5 | > 100000 |
| Cc1ccc(S(=O)(=O)Nc2ccc(NS(=O)(=O)c3ccc(F)cc3F)cc2)cc1 | inactive |  | inactive | 385 | > 100000 |
| O=S(=O)(Nc1ccc2c(c1)Cc1cc(NS(=O)(=O)c3cccc(Cl)c3)ccc1-2)c1cccc(Cl)c1 | inactive | 52.8 | inactive | 13.9 | > 100000 |
| O=S(=O)(Nc1cc(Cl)c(NS(=O)(=O)c2ccc(Cl)cc2)cc1Cl)c1ccc(Cl)cc1 | inactive |  | inactive | 455 | > 100000 |
| Cc1ccc(S(=O)(=O)Nc2ccc(NS(=O)(=O)c3ccc(F)c(F)c3)cc2)cc1 | inactive |  | inactive | 194 | > 100000 |
| O=S(=O)(Nc1ccc(NS(=O)(=O)c2ccc(F)c(F)c2)cc1)c1ccccc1 | inactive |  | inactive | 488 | > 100000 |
| COc1ccc(S(=O)(=O)Nc2ccc(NS(=O)(=O)c3ccc(F)cc3)cc2)cc1 | inactive |  | inactive | 568 | > 100000 |
| O=S(=O)(Nc1ccc(NS(=O)(=O)c2cc(F)c(F)c(F)c2)cc1)c1cc(F)c(F)c(F)c1 | inactive | 192 | inactive | 210 | > 100000 |
| O=S(=O)(Nc1ccc(NS(=O)(=O)c2cccc(Cl)c2Cl)cc1)c1cccc(Cl)c1Cl | inactive |  | inactive | 268 | > 100000 |
| Cc1ccc(S(=O)(=O)Nc2ccc(NS(=O)(=O)c3ccc(Cl)cc3)cc2)cc1 | inactive |  | inactive | 161 | > 100000 |
| O=S(=O)(Nc1ccc(NS(=O)(=O)c2cc(Cl)ccc2Cl)cc1)c1cc(Cl)ccc1Cl | inactive |  | inactive | 119 | > 100000 |
| Cc1ccc(S(=O)(=O)Nc2ccc(NS(=O)(=O)c3cc(F)ccc3F)cc2)cc1 | inactive |  | inactive | 467 | > 100000 |
| O=S(=O)(Nc1ccc(NS(=O)(=O)c2ccc3ccccc3c2)cc1)c1ccc2ccccc2c1 | inactive |  | inactive | 1580 | > 100000 |
| O=S(=O)(Nc1ccc(NS(=O)(=O)c2ccc(Cl)cc2)c2ccccc12)c1ccc(Cl)cc1 | inactive | > 100000 | inactive | 194 |  |
| O=S(=O)(Nc1ccc(NS(=O)(=O)c2ccccc2)c(Cl)c1)c1ccccc1 | inactive |  | inactive | 696 | > 100000 |
| O=S(=O)(Nc1c(F)c(F)c(NS(=O)(=O)c2ccc(Cl)cc2)c(F)c1F)c1ccc(Cl)cc1 | inactive | 110 | inactive | 41.5 |  |
| O=S(=O)(Nc1ccc(NS(=O)(=O)c2ccc(F)c(F)c2)cc1)c1ccc(F)c(F)c1 | inactive |  | inactive | 160 | > 100000 |
| O=S(=O)(Nc1ccc(NS(=O)(=O)c2ccc(Cl)cc2)cc1)c1ccc(F)cc1 | inactive |  | inactive | 200 | > 100000 |
| CS(=O)(=O)Nc1ccc(SSc2ccc(NS(C)(=O)=O)cc2)cc1 | inactive | > 100000 | inactive | 767 |  |
| O=S(=O)(Nc1c(F)c(F)c(NS(=O)(=O)c2ccc(F)cc2)c(F)c1F)c1ccc(F)cc1 | inactive |  | inactive | 314 | > 100000 |

| SMILES | Activity [1] | Ki [2] [nM] | Activity [3] | Ki [4] [nM] | Ki [5] [nM] |
| --- | --- | --- | --- | --- | --- |
| Cc1c(C)c(NS(=O)(=O)c2cccc(Cl)c2)c(C)c(C)c1NS(=O)(=O)c1cccc(Cl)c1 | inactive |  | inactive | 2060 | > 100000 |
| O=S(=O)(Nc1ccc(NS(=O)(=O)c2cc(Cl)c(Cl)cc2Cl)cc1)c1cc(Cl)c(Cl)cc1Cl | inactive |  | inactive | > 100000 | > 100000 |
| O=S(=O)(Nc1ccc(NS(=O)(=O)c2ccc(Cl)c(Cl)c2)cc1)c1ccc(Cl)c(Cl)c1 | inactive |  | inactive | 91.5 | > 100000 |
| O=S(=O)(Nc1c(Cl)c(Cl)c(NS(=O)(=O)c2ccccc2)c(Cl)c1Cl)c1ccccc1 | inactive | > 100000 | inactive | 451 |  |
| O=S(=O)(Nc1ccc(NS(=O)(=O)c2ccccc2F)cc1)c1ccccc1F | inactive |  | inactive | 1450 | > 100000 |
| CNC(=O)c1ccc(S(=O)(=O)Nc2ccc(NS(=O)(=O)c3ccc(F)cc3)cc2)cc1 | inactive |  | inactive | > 100000 | > 100000 |
| Cc1ccc(S(=O)(=O)Nc2ccc(NS(=O)(=O)c3ccc(F)cc3)cc2)cc1 | inactive |  | inactive | 281 | > 100000 |
| O=S(=O)(Nc1ccc(NS(=O)(=O)c2cc(F)cc(F)c2)cc1)c1cc(F)cc(F)c1 | inactive |  | inactive | 246 | > 100000 |
| Cc1ccc(C(=O)O)cc1S(=O)(=O)Nc1ccc(NS(=O)(=O)c2ccc(F)cc2)cc1 | inactive |  | inactive | 693 | > 100000 |
| Cc1cc(NS(=O)(=O)c2ccccc2)ccc1NS(=O)(=O)c1ccccc1 | inactive | 238 | inactive | 365 |  |
| Cc1c(C)c(NS(=O)(=O)c2ccc(Cl)c(Cl)c2)c(C)c(C)c1NS(=O)(=O)c1ccc(Cl)c(Cl)c1 | inactive |  | inactive | 344 | > 100000 |
| O=S(=O)(Nc1cc(Br)c(NS(=O)(=O)c2ccccc2)cc1Br)c1ccccc1 | inactive |  | inactive | > 100000 | > 100000 |
| O=S(=O)(Nc1cc(Br)c(NS(=O)(=O)c2ccc(Cl)cc2)cc1Br)c1ccc(Cl)cc1 | inactive |  | inactive | > 100000 | > 100000 |
| Cc1c(C)c(NS(=O)(=O)c2ccc(Cl)cc2)c(C)c(C)c1NS(=O)(=O)c1ccc(Cl)cc1 | inactive |  | inactive | 2010 | > 100000 |
| O=S(=O)(Nc1ccc(Oc2ccccc2)cc1)c1ccc(Br)cc1 | inactive | > 100000 | inactive | 165 |  |
| Cc1ccc(C)c(S(=O)(=O)Nc2ccc(NS(=O)(=O)c3ccc(F)cc3)cc2)c1 | inactive |  | inactive | 240 | > 100000 |
| O=C(O)c1ccc(S(=O)(=O)Nc2ccc(NS(=O)(=O)c3ccc(F)cc3)cc2)cc1 | inactive |  | inactive | > 100000 | > 100000 |
| O=S(=O)(Nc1ccc(NS(=O)(=O)c2cc(Cl)cc(Cl)c2)cc1)c1cc(Cl)cc(Cl)c1 | inactive |  | inactive | 385 | > 100000 |
| Cc1c(C)c(NS(=O)(=O)c2cccc(Br)c2)c(C)c(C)c1NS(=O)(=O)c1cccc(Br)c1 | inactive |  | inactive | 1570 | > 100000 |
| CCOc1ccc(NS(=O)(=O)c2ccc(Cl)cc2)cc1 | inactive | 3220 | inactive | 1310 |  |
| O=S(=O)(Nc1ccc(NS(=O)(=O)c2ccc(Cl)cc2)cc1)c1ccc(Cl)cc1 | inactive | 141 | inactive |  |  |
